Measured values published in ChEMBL document CHEMBL4364270, “Structure-activity relationship studies on Bax activator SMBA1 for the treatment of ER-positive and triple-negative breast cancer” (Eur J Med Chem, 2019).

Assays:
MCF7 [1] = assay: Antiproliferative activity against ER-positive human MCF7 cells assessed as reduction in cell growth incubated for 48 hrs by MTT assay; assay type: functional, cell-based; conditions: MCF7, 48 h
How it was run: (§1)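 MTT viability: MCF-7 and MDA-MB-231 seeded 1×10^4 cells/well, exposed to DMSO or 0.01-100 μM for 48 h; MTT (5 mg/mL in PBS) added 4 h, formazan dissolved in DMSO, OD 550 nm; quadruplicate wells; IC50 fitted for compounds giving >50% inhibition at 10 µM; at least three independent experiments.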

MDA-MB-231 [2] = assay: Antiproliferative activity against triple negative human MDA-MB-231 cells assessed as reduction in cell growth incubated for 48 hrs by MTT assay; assay type: functional, cell-based; conditions: MDA-MB-231, 48 h; how it was run: as §1
MDA-MB-231 [3] = assay: Antiproliferative activity against triple negative human MDA-MB-231 cells assessed as reduction in cell growth at 10 uM incubated for 48 hrs by MTT assay relative to control; assay type: functional; conditions: MDA-MB-231, 48 h; how it was run: as §1
MCF7 [4] = assay: Antiproliferative activity against ER-positive human MCF7 cells assessed as reduction in cell viability at 10 uM incubated for 48 hrs by MTT assay relative to control; assay type: functional; conditions: MCF7, 48 h; how it was run: as §1
T47D = assay: Antiproliferative activity against ER-positive human T47D cells assessed as reduction in cell growth incubated for 72 hrs by MTT assay; assay type: functional, cell-based
How it was run: (§2)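 MTT viability after 72 h exposure at indicated concentrations; cells seeded at 1×10^3 cells/well (T47D, MDA-MB-468, MCF-10A, MCF-7/ADR) in 96-well plates; quadruplicate wells, independently repeated three times; IC50 as mean ± SE of at least three experiments.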

[5] = Toxicity in mouse xenografted with triple negative human MDA-MB-231 cells assessed as body weight at 40 mg/kg, ip administered once daily for 7 days; assay type: organism-based; conditions: in vivo, 168 h
How it was run: (§3)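 Female nude mice (6 weeks) given 2.5×10^6 MDA-MB-231 cells in PBS into third mammary fat pad, randomized into four groups; at 200 mm³ tumor volume dosed i.p. daily for 7 days in 50% DMSO/50% PEG vehicle; tumor volume (0.5×L×W²) and body weight measured daily; one-way ANOVA.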

MDA-MB-231 [6] = assay: Antitumor activity against triple-negative human MDA-MB-231 cells xenografted in mouse assessed as reduction in tumor growth at 40 mg/kg, ip administered once daily for 7 days; assay type: functional; conditions: MDA-MB-231, ip, 168 h, read-out: GI; how it was run: as §3
MDA-MB-468 = assay: Antiproliferative activity against triple negative human MDA-MB-468 cells assessed as reduction in cell growth incubated for 72 hrs by MTT assay; assay type: functional, cell-based; conditions: MDA-MB-468, 72 h; how it was run: as §2
MCF-10A = assay: Antiproliferative activity against human MCF10A cells assessed as reduction in cell growth incubated for 72 hrs by MTT assay; assay type: functional, cell-based; how it was run: as §2
[7] = Toxicity in mouse xenografted with triple negative human MDA-MB-231 cells assessed as body weight at 20 mg/kg, ip administered once daily for 7 days; assay type: organism-based; conditions: in vivo, 168 h; how it was run: as §3
MDA-MB-231 [8] = assay: Potency index, ratio of SMBA1 IC50 to compound IC50 for antiproliferative activity against triple negative human MDA-MB-231 cells assessed as reduction in cell growth incubated for 48 hrs by MTT assay; assay type: functional
MCF7 [9] = assay: Potency index, ratio of SMBA1 IC50 to compound IC50 for antiproliferative activity against ER-positive human MCF7 cells assessed as reduction in cell growth incubated for 48 hrs by MTT assay; assay type: functional
MDA-MB-231 [10] = assay: Antitumor activity against triple-negative human MDA-MB-231 cells xenografted in mouse assessed as reduction in tumor growth at 20 mg/kg, ip administered once daily for 7 days; assay type: functional; conditions: MDA-MB-231, ip, 168 h, read-out: GI; how it was run: as §3

Structure (SMILES) | IC50 (MCF7 [1]) | IC50 (MDA-MB-231 [2]) | inhibition at 10 µM (MDA-MB-231 [3]) | inhibition at 10 µM (MCF7 [4]) | other results
Nc1ncccc1C=C1c2ccccc2-c2ccc([N+](=O)[O-])cc21 | > 10 µM | > 10 µM | – | – | –
CN1CCN(c2ncccc2C=C2c3ccccc3-c3ccc([N+](=O)[O-])cc32)CC1 | > 10 µM | > 10 µM | – | – | –
COc1ncccc1C=C1c2ccccc2-c2ccc([N+](=O)[O-])cc21 | > 10 µM | > 10 µM | – | – | –
CN1CCN(CCOc2ccccc2C=C2c3ccccc3-c3ccc([N+](=O)[O-])cc32)CC1 | 9.58 µM | > 10 µM | – | > 50% | –
CC(=O)N1CCN(CCOc2ccccc2C=C2c3ccccc3-c3ccc([N+](=O)[O-])cc32)CC1 | > 10 µM | > 10 µM | – | – | –
O=[N+]([O-])c1ccc2c(c1)C(=Cc1ccccc1OCCN1CCN(S(=O)(=O)C3CC3)CC1)c1ccccc1-2 | – | > 10 µM | – | – | –
Nc1ccc2c(c1)C(=Cc1ccccc1O)c1ccccc1-2 | > 10 µM | > 10 µM | – | – | –
O=[N+]([O-])c1ccc2c(c1)C(=Cc1ccccc1OCCN1CCOCC1)c1ccccc1-2 | – | > 10 µM | – | – | –
CS(=O)(=O)N1CCN(CCOc2ccccc2C=C2c3ccccc3-c3ccc([N+](=O)[O-])cc32)CC1 | – | > 10 µM | – | – | –
O=[N+]([O-])c1ccc2c(c1)C(=Cc1cccnc1O)c1ccccc1-2 | – | > 10 µM | – | – | –
O=[N+]([O-])c1ccc2c(c1)C(=Cc1cccnc1N1CCNCC1)c1ccccc1-2 | 5 µM | 4.27 µM | > 50% | > 50% | –
NCCOc1cccc(C=C2c3ccccc3-c3ccc([N+](=O)[O-])cc32)c1 | 3.77 µM | 4.87 µM | > 50% | > 50% | –
NCCOc1ccc(C=C2c3ccccc3-c3ccc([N+](=O)[O-])cc32)cc1 | 8.47 µM | 6.4 µM | > 50% | > 50% | –
CC(C)(C)OC(=O)NCCOc1ccccc1C=C1c2ccccc2-c2ccc([N+](=O)[O-])cc21 | > 10 µM | > 10 µM | – | – | –
NCCOc1ccccc1C=C1c2ccccc2-c2ccc(N)cc21 | 6.31 µM | 6.03 µM | > 50% | > 50% | –

More lines, main results first:

IC50 (MCF7 [1]) | IC50 (MDA-MB-231 [2]) | Structure (SMILES) | inhibition at 10 µM (MDA-MB-231 [3]) | inhibition at 10 µM (MCF7 [4]) | other results
> 10 µM | > 10 µM | O=[N+]([O-])c1ccc2c(c1)C(=Cc1ccccc1OCCF)c1ccccc1-2 | – | – | –
> 10 µM | > 10 µM | NC[C@H](CCl)Oc1ccccc1C=C1c2ccccc2-c2ccc([N+](=O)[O-])cc21 | – | – | –
4.66 µM | 5.08 µM | CC[C@H](N)COc1ccccc1C=C1c2ccccc2-c2ccc([N+](=O)[O-])cc21 | > 50% | > 50% | –
– | > 10 µM | O=[N+]([O-])c1ccc2c(c1)C(=Cc1ccccc1OCCO)c1ccccc1-2 | – | – | –
> 10 µM | > 10 µM | CC(=O)NCCOc1ccccc1C=C1c2ccccc2-c2ccc([N+](=O)[O-])cc21 | – | – | –
6.13 µM | 9.35 µM | NCCOCCOc1ccccc1C=C1c2ccccc2-c2ccc([N+](=O)[O-])cc21 | > 50% | > 50% | –
4.26 µM | 5.48 µM | CNCCOc1ccccc1C=C1c2ccccc2-c2ccc([N+](=O)[O-])cc21 | > 50% | > 50% | –
5.77 µM | 3.66 µM | NCCCCOc1ccccc1C=C1c2ccccc2-c2ccc([N+](=O)[O-])cc21 | > 50% | > 50% | –
> 10 µM | > 10 µM | CN(C)CCNc1ccccc1C=C1c2ccccc2-c2ccc([N+](=O)[O-])cc21 | – | – | –
> 10 µM | > 10 µM | O=[N+]([O-])c1ccc2c(c1)C(=Cc1ccccc1Br)c1ccccc1-2 | – | – | –
5.45 µM | 3.53 µM | O=[N+]([O-])c1ccc2c(c1)C(=Cc1ccccc1OC1CCNCC1)c1ccccc1-2 | > 50% | > 50% | –
> 10 µM | > 10 µM | Nc1ccccc1C=C1c2ccccc2-c2ccc([N+](=O)[O-])cc21 | – | – | –
> 10 µM | > 10 µM | COc1ccccc1C=C1c2ccccc2-c2ccc([N+](=O)[O-])cc21 | – | – | –
8.3 µM | 5.6 µM | O=[N+]([O-])c1ccc2c(c1)C(=Cc1ccccc1O)c1ccccc1-2 | > 50% | > 50% | IC50 (T47D): 10.4 µM; Activity [5]: Non-Toxic; inhibition in vivo at 40 mg/kg (MDA-MB-231 [6]): 51%; IC50 (MDA-MB-468): 16.1 µM; IC50 (MCF-10A): 7.58 µM
4.5 µM | 5.04 µM | CC(C)[C@H](N)COc1ccccc1C=C1c2ccccc2-c2ccc([N+](=O)[O-])cc21 | > 50% | > 50% | –
> 10 µM | 8.64 µM | O=[N+]([O-])c1ccc2c(c1)C(=Cc1ccccc1OCCN1CCCCC1)c1ccccc1-2 | > 50% | – | –
3.81 µM | 3.22 µM | NCCOc1ccccc1C=C1c2ccccc2-c2ccc([N+](=O)[O-])cc21 | > 50% | > 50% | IC50 (T47D): 9.47 µM; Activity [7]: Non-Toxic; Ratio IC50 (MDA-MB-231 [8]): 1.7 - 2.2; Ratio IC50 (MCF7 [9]): 1.7 - 2.2; IC50 (MDA-MB-468): 8.73 µM; IC50 (MCF-10A): 4.37 µM; inhibition in vivo at 20 mg/kg (MDA-MB-231 [10]): 57%
5.13 µM | 5.34 µM | NCCCOc1ccccc1C=C1c2ccccc2-c2ccc([N+](=O)[O-])cc21 | > 50% | > 50% | –
4.97 µM | 3.5 µM | O=[N+]([O-])c1ccc2c(c1)C(=Cc1ccccc1OCCN1CCNCC1)c1ccccc1-2 | > 50% | > 50% | –
> 10 µM | > 10 µM | CN(C)CCOc1ccccc1C=C1c2ccccc2-c2ccc([N+](=O)[O-])cc21 | – | – | –
